# Beta2AR agonist: activates human beta-2 adrenergic receptor causing internalization; AID 504454; response, % (no concentration beside the values); Am2.2-beta2AR cells, FAP receptor internalization, flow cytometry; 340,000 compounds, 0.43% hits; P07550;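 active = response above a set limit, near 3 SD of response in nonfluorescent compounds, cut at about 42% in these data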
# MC4R antagonist: human MC4R antagonism in cAMP assay. P32245. MC4R-expressing cells, MTII-stimulated cAMP, LANCE TR-FRET. inhibition, % at 6.5 µM. 360,000 compounds, 0.48% hits. AID 540295;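 active = inhibition above its plate's cutoff, the mean of tested wells on that plate plus 3 SD, cut at about 29% in these data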;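 also: 0% = Melanotan II alone and 100% = Melanotan II plus saturating MCL0020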
# Target sequence (P32245 whole entry, looked up): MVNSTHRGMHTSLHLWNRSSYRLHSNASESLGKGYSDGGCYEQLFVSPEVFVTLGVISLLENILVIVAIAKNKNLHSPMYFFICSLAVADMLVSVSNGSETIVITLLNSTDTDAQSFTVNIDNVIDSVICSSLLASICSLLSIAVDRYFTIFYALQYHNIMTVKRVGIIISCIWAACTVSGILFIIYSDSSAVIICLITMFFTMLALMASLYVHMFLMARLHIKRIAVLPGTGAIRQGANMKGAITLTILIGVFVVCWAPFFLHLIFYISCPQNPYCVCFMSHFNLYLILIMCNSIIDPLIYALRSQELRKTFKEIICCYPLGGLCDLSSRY
#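 Material: U2OS-MC4R stable cell line | Reagent: Melanotan II challenge after compound preincubation | Doses: One concentration, 6.5 µM nominal | Incubation: 30-min compound preincubation, 1-h Melanotan II challenge, 1-h detection, room temperature | Signal: TR-FRET cAMP assay | Replicates: One well per compound, no replicates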
# TAAR1 ag: human TAAR1 agonism; 360,000 compounds, 0.99% hits; AID 624467; Q96RJ0; activation, % at 3 µM; CHO RD-HGA16 TAAR1, Fluo-8 calcium fluorescence; vehicle wells 0%, saturating PEA agonist 100%;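 active = activation above the mean activation of all test compounds in the run plus 3 SD, cut at about 38% in these data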
# Target sequence (Q96RJ0 whole entry, looked up): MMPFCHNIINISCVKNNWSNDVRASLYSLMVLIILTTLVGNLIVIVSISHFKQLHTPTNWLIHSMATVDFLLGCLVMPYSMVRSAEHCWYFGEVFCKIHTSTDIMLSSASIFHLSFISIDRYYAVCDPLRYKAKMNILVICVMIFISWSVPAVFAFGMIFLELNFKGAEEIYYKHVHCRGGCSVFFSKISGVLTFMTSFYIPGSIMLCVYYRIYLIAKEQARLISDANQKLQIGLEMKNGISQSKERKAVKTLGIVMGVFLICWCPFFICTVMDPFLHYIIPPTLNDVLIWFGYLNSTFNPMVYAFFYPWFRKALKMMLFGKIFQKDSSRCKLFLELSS
#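 System: CHO RD-HGA16 cells carrying human TAAR1 plus Gα16; Incubation: 17-24 h seeding, 75 min 37 °C dye, 30 min RT; Measured by: Fluo-8 fluorescence, 5 s baseline then 140 s kinetic read; Control set: DMSO and PEA EC100; Replication: single well for each compound.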
# HTR2A ag: agonists of mouse serotonin 5-HT2A receptor (HTR2A); 360,000 compounds, 0.66% hits; AID 624169; P35363; activation, % at 7.6 µM; CHO-K1 mHTR2A beta-arrestin complementation, luminescence; percent of 30 µM serotonin response;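 active = activation above a run cutoff, the mean activation of all tested compounds plus 3 SD, cut at about 14% in these data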;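 also: 0% = plate median of compound wells and 100% = 30 µM serotonin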
# TAAR1 antagonist: human TAAR1 antagonism; Q96RJ0; inhibition, % at 3 µM; CHO RD-HGA16 TAAR1, Fluo-8 calcium fluorescence, antagonist; 360,000 compounds, 1.5% hits;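 active = inhibition above a per-plate cutoff, the mean inhibition of test compounds on that plate plus 3 SD, cut at about 49% in these data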;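 also: 0% = DMSO plus EC80 beta-PEA response and 100% = DMSO alone without agonist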
#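 Test system – hTAAR1-expressing CHO RD-HGA16 cells, Gα16-coupled · Also added – β-PEA at EC80 concentration, post-compound challenge · Compound – 3 µM, single point · Incubation – dye loading 75 min at 37 °C, then 30 min room temperature · Measured by – Fluo-8 intracellular calcium dye fluorescence, real-time kinetic reads · Benchmarks – vehicle and agonist controls · Replicates – singlicate, one well per test compound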
# MC4R barr agon: human MC4R agonism via beta-arrestin; 360,000 compounds, 0.98% hits; AID 540308; P32245; activation, % at 8.9 µM; U2OS MC4R beta-arrestin complementation, luminescence; percent of melanotan II response, DMSO zero;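 active = activation above a per-plate cutoff, the mean activation of sample wells on that plate plus 3 SD, cut at about 8% in these data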
# U2OS cAMP counter: U2OS forskolin cAMP inhibition counter-screen. parental U2OS, LANCE TR-FRET. AID 602193. shares compounds with MC4R antagonist. inhibition, % at 6.5 µM. 1,600 compounds, 26% hits;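 active = mean inhibition over triplicates above the low-control well mean plus 3 SD, set per campaign, cut at about 13% in these data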;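 also: signal is single emission at 671 nm which falls as cellular cAMP rises; 0% = forskolin-stimulated wells and 100% = buffer without forskolin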
# MC4R cAMP antag: human MC4R cAMP antagonism confirmation. AID 602195. 1,600 compounds, 27% hits. MC4R-expressing cells, MTII-stimulated cAMP, TR-FRET. inhibition, % at 6.5 µM. shares compounds with MC4R antagonist; in the data active = inhibition above about 29%;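 also: 0% = agonist stimulated wells alone and 100% = agonist stimulated wells plus saturating reference antagonist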
# The depositor's hits bear a star; . = not tested or not shown. Only some compounds are listed: those with a hit (about 4.3% of all), similar ones and a draw of the others.
SMILES,Beta2AR agonist,MC4R antagonist,TAAR1 ag,HTR2A ag,TAAR1 antagonist,MC4R barr agon,U2OS cAMP counter,MC4R cAMP antag
Cc1cc(C)c(C(N)=O)c(Nc2cccc(Cl)c2)n1,-4,6,1,-3,11,0,.,.
CC(=O)c1ccc(S(=O)(=O)N2CCN(C(=O)CSc3ccc(C)c(C)c3)CC2)cc1,-5,35*,-2,-3,13,0,-3,1
O=C(COC(=O)[C@H](Cc1ccccc1)NC(=O)c1cccs1)Nc1c(Cl)cccc1Cl,-4,31*,0,0,21,-1,14*,35*
Cc1ccc(/C=C(\C#N)C(=O)Nc2c(C)cccc2C)s1,-7,12,3,6,-9,-1,.,.
Cn1cccc1/C=C1/SC(=S)N(CC(=O)O)C1=O,4,-21,3,-5,2,-2,.,.
CC(=O)Nc1ccc(S(=O)(=O)N(C)CC(=O)OCC(=O)NC(C)C23CC4CC(CC(C4)C2)C3)cc1 (centres undefined),7,30*,7,1,-15,-2,8,18
CCCNC(=O)C1(C)CCCN(Cc2cccs2)C1 (centres undefined),.,3,1,2,-10,0,.,.
CN(c1cccc(NC(=O)c2ccc(N(C)S(=O)(=O)c3ccccc3)cc2)c1)S(C)(=O)=O,13,42*,24,0,63*,0,6,0
COc1ccc(OC)c(NC(=O)CCN2C(=O)c3cccc([N+](=O)[O-])c3C2=O)c1,2,41*,2,-5,-9,-1,13,27
CCCCNC(=O)CN1C(=O)CSc2ccc(S(=O)(=O)N3CCOCC3)cc21,.,55*,2,5,-11,0,-2,-15
COC(=O)c1ccc(CNC(=O)Cn2nnnc2CN(C)C(C)C)cc1,-3,1,6,4,-7,-1,.,.
CCOC(=O)c1cnc(-n2[nH]c(C)cc2=O)[nH]c1=O,6,30*,2,2,-16,-1,-4,2
COc1ccc(CNC(=O)CCN2C(=O)c3ccncc3C2=O)cc1OC,0,34*,0,-2,-14,1,-1,-14
COc1ccc(N2CCN(CCC(=O)c3ccc4ccccc4c3)CC2)cc1,1,29*,13,1,-6,-1,7,3
COc1cc(/C=C(/C(=O)c2cccs2)c2nc3ccccc3[nH]2)cc(OC)c1O,2,2,21,-3,0,-3,.,.
COc1ccc(CC(=O)Oc2ccc(F)c(F)c2)cc1S(=O)(=O)N1CCOCC1,7,35*,5,-4,3,-1,13,18
COc1cc(OC)c(OC)cc1CNC(=O)CCN1C(=O)c2cccc([N+](=O)[O-])c2C1=O,0,32*,-2,8,6,0,5,13
Cc1ccc(NC(=O)C2(C)CCN2C(=O)Cc2ccccc2Cl)cc1C (centres undefined),.,8,-1,-2,-16,0,.,.
O=C1c2cccc3c(N4CCCCC4)ccc(c23)C(=O)N1CCO,-46,-30,31,2,23,-1,.,.
O=C(CN(Cc1ccc(Cl)cc1)C(=O)CNS(=O)(=O)c1ccccc1)NCC1CCCO1 (centres undefined),-2,31*,1,0,5,2,0,6
Cc1cc(NCC2CCCO2)n2c(nc3ccccc32)c1C#N (centres undefined),-1,-4,2,-3,16,-2,.,.
O=C(Nc1ccc(S(=O)(=O)Nc2ncccn2)cc1)c1cccc([N+](=O)[O-])c1,.,6,1,8,-20,-1,.,.
O=C1C(F)=CC(COC(c2ccccc2)(c2ccccc2)c2ccccc2)OC1n1cc(F)c(=O)[nH]c1=O (centres undefined),87*,29*,9,-7,54*,-5,-2,-14
CC(=O)C1=C(C)NC(SCC(=O)Nc2nccs2)=C(C#N)C1c1ccccc1Cl (centres undefined),-14,3,3,-3,34,-1,.,.
Cc1ccc(-c2cnc3n2CCCCC3)cc1,1,33*,2,-4,-11,3,-3,-8
SMILES,Beta2AR agonist,MC4R antagonist,TAAR1 ag,HTR2A ag,TAAR1 antagonist,MC4R barr agon,U2OS cAMP counter,MC4R cAMP antag
N#Cc1c(N2CCN(C(=O)c3ccco3)CC2)nc(-c2ccccc2)c2c1CCCC2,22,34*,0,-8,26,2,8,43*
CN(C)c1ccc(S(=O)(=O)NCC(=O)OCC(=O)Nc2cc(Cl)cc(Cl)c2)cc1[N+](=O)[O-],-3,31*,14,-5,12,4,19*,30*
CC(=O)OC1OCCOC1NC(=S)Nc1ccc(C)cc1 (centres undefined),-1,32*,6,3,-13,-1,1,-8
COc1ccc(OC)c2[nH]c(=O)c(CCNC(=O)c3cc4ccccc4o3)cc12,-7,14,3,0,25,2,.,.
Cc1c(C(=O)NCc2ccco2)sc(=O)n1Cc1ccc(S(C)(=O)=O)cc1,.,22,1,-3,8,1,.,.
CCCCOc1ccc(C(=O)NCC(=O)OCCCOC(=O)CNC(=O)c2ccc(OCCCC)cc2)cc1,.,7,0,2,-14,6,.,.
CCc1nc2ccc(C(=O)NCc3ccc4c(c3)OCO4)cn2c1N(CCC(C)C)CCN(C)C,.,31*,4,-1,-3,-1,1,47*
O=[N+]([O-])c1ccc(OCC(O)CN(C2CCCCC2)C2CCCCC2)cc1 (centres undefined),7,-6,0,-2,-18,-1,.,.
COc1ccc(-n2nnnc2S(=O)(=O)Cc2ccc(C(=O)O)cc2)cc1,-2,9,7,4,8,-1,.,.
CC1Cc2cc(S(=O)(=O)N3CCN(c4ccccc4)CC3)ccc2N1C(=O)C1CC1 (centres undefined),-13,7,-1,2,-8,2,.,.
CCN=C1SC(CC(N)=O)C(=O)N1CC (centres undefined),4,32*,2,3,4,2,4,4
COc1ccc(CCn2c(C)cc(C(=O)CCl)c2C)cc1OC,7,30*,2,-2,8,7,11,26
O=C1N/C(=N/N=C/c2ccc(F)cc2)SC1c1ccccc1 (centres undefined),11,-2,0,-7,-30,-2,.,.
CC1=NOC(=O)/C1=C/c1ccc(O)cc1,12,35*,11,5,3,0,-4,-38
CCCCN1C(=O)N(c2ccccc2Cl)C(C)(O)CC1(C)C (centres undefined),-5,-2,12,8,-28,1,.,.
